Values after ≈ are worked out from the molar mass of the structure shown.
How the values were obtained:
Type in all cases: functional
Candida parapsilosis = experiment: Antimicrobial activity against Candida parapsilosis after 48 hrs by broth microdilution method; conditions: Lodderomyces parapsilosis
Method in brief: (§1)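 Fungi were grown on Sabouraud dextrose agar. Inocula were prepared in Sabouraud liquid medium at 37 °C for 12 h, then diluted in RPMI-1640 with L-glutamine, MOPS-buffered at pH 7. Compounds were made as 1000 µg/mL stocks in 50% DMSO/H₂O and tested as two-fold dilutions from 500 µg/mL. Sealed plates were incubated at 37 °C for 48 h in a humid chamber. MIC was the lowest concentration without visible turbidity.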

Staphylococcus aureus = experiment: Antimicrobial activity against Staphylococcus aureus after 24 hrs by broth microdilution method
Method in brief: (§2)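 Broth microdilution. Bacteria were grown on Mueller-Hinton agar and diluted in Mueller-Hinton broth. Compounds were made as 1000 µg/mL stocks in 50% DMSO/H₂O and added to wells as two-fold dilutions starting at 500 µg/mL, then inoculated. Sealed plates were incubated at 37 °C for 24 h in a humid chamber. MIC was the lowest concentration with no visible turbidity.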

Klebsiella aerogenes = experiment: Antimicrobial activity against Enterobacter aerogenes after 24 hrs by broth microdilution method; method in brief: as §2
Priestia megaterium = experiment: Antimicrobial activity against Bacillus megaterium after 24 hrs by broth microdilution method; method in brief: as §2
Pseudomonas aeruginosa = experiment: Antimicrobial activity against Pseudomonas aeruginosa after 24 hrs by broth microdilution method; method in brief: as §2
Nannizzia gypsea = experiment: Antimicrobial activity against Microsporum gypseum after 48 hrs by broth microdilution method; method in brief: as §1
Escherichia coli = experiment: Antimicrobial activity against Escherichia coli after 24 hrs by broth microdilution method; method in brief: as §2
Enterococcus faecalis = experiment: Antimicrobial activity against Enterococcus faecalis after 24 hrs by broth microdilution method; method in brief: as §2
Aspergillus flavus = experiment: Antimicrobial activity against Aspergillus flavus after 48 hrs by broth microdilution method; method in brief: as §1
Candida albicans = experiment: Antimicrobial activity against Candida albicans after 48 hrs by broth microdilution method; method in brief: as §1

SMILES | MIC (Candida parapsilosis) [µg/mL] | MIC (Staphylococcus aureus) [µg/mL] | MIC (Klebsiella aerogenes) [µg/mL] | MIC (Priestia megaterium) [µg/mL] | MIC (Pseudomonas aeruginosa) [µg/mL] | MIC (Nannizzia gypsea) [µg/mL] | MIC (Escherichia coli) [µg/mL] | MIC (Enterococcus faecalis) [µg/mL] | MIC (Aspergillus flavus) [µg/mL] | MIC (Candida albicans) [µg/mL]
COc1ccc2c(c1)sc1nc(-c3c[nH]c4ccc(Br)cc34)c(Nc3ccc(F)cc3)n12 | 5.63 (≈ 11.1 µM) | 7.33 (≈ 14.4 µM) | 8.13 (≈ 16 µM) | 13.2 (≈ 26.1 µM) | 9.69 (≈ 19.1 µM) | 4.14 (≈ 8.16 µM) | 8.12 (≈ 16 µM) | 10.6 (≈ 20.8 µM) | 3.21 (≈ 6.33 µM) | 4.12 (≈ 8.12 µM)
Cc1ccc(-c2cnc(-c3ccc4nc(-c5c[nH]c6ccc(Br)cc56)c(Nc5ccc(F)cc5)n4c3)[nH]2)cc1 | 18.4 (≈ 31.9 µM) | 5.13 (≈ 8.88 µM) | 6.22 (≈ 10.8 µM) | 1.25 (≈ 2.16 µM) | 8.28 (≈ 14.3 µM) | 15.6 (≈ 27 µM) | 6.11 (≈ 10.6 µM) | 7.32 (≈ 12.7 µM) | 16.5 (≈ 28.5 µM) | 19.5 (≈ 33.8 µM)
Fc1ccc(Nc2c(-c3c[nH]c4ccc(Br)cc34)nc3ccc(-c4ncc(-c5ccc(F)cc5)[nH]4)cn23)cc1 | 4.61 (≈ 7.93 µM) | 0.23 (≈ 0.396 µM) | 0.17 (≈ 0.292 µM) | 1.13 (≈ 1.94 µM) | 0.52 (≈ 0.894 µM) | 8.12 (≈ 14 µM) | 0.42 (≈ 0.722 µM) | 1.96 (≈ 3.37 µM) | 3.25 (≈ 5.59 µM) | 3.21 (≈ 5.52 µM)
OC(Cn1cncn1)(Cn1cncn1)c1ccc(F)cc1F [FLUCONAZOLE] | 4.35 (≈ 14.2 µM) |  |  |  |  | 6.57 (≈ 21.5 µM) |  |  | 9.22 (≈ 30.1 µM) | 2.11 (≈ 6.89 µM)
Fc1ccc(Nc2c(-c3cnc4ccc(Br)cc4c3)nc3ccc(-c4nnc(-c5ccc(F)cc5)o4)cn23)cc1 | 1.35 (≈ 2.27 µM) | 0.46 (≈ 0.773 µM) | 0.41 (≈ 0.689 µM) | 2.21 (≈ 3.71 µM) | 0.75 (≈ 1.26 µM) | 1.14 (≈ 1.91 µM) | 0.75 (≈ 1.26 µM) | 1.38 (≈ 2.32 µM) | 1.32 (≈ 2.22 µM) | 1.22 (≈ 2.05 µM)
Fc1ccc(Nc2c(-c3c[nH]c4ccc(F)cc34)nc3sc4cc(F)ccc4n23)cc1 | 1.24 (≈ 2.85 µM) | 0.18 (≈ 0.414 µM) | 0.23 (≈ 0.529 µM) | 1.52 (≈ 3.5 µM) | 0.11 (≈ 0.253 µM) | 1.23 (≈ 2.83 µM) | 0.14 (≈ 0.322 µM) | 0.41 (≈ 0.944 µM) | 1.15 (≈ 2.65 µM) | 1.15 (≈ 2.65 µM)
O=[N+]([O-])c1ccc2nc(-c3ccc4nc(-c5cnc6ccc(Br)cc6c5)c(Nc5ccc(F)cc5)n4c3)[nH]c2c1 | 5.34 (≈ 8.98 µM) | 2.12 (≈ 3.57 µM) | 3.15 (≈ 5.3 µM) | 4.12 (≈ 6.93 µM) | 2.32 (≈ 3.9 µM) | 9.41 (≈ 15.8 µM) | 2.14 (≈ 3.6 µM) | 3.36 (≈ 5.65 µM) | 7.63 (≈ 12.8 µM) | 4.23 (≈ 7.12 µM)
CC1(C)S[C@@H]2[C@H](NC(=O)[C@H](N)c3ccc(O)cc3)C(=O)N2[C@H]1C(=O)O [AMOXICILLIN] |  | 12.9 (≈ 35.4 µM) | 3.45 (≈ 9.44 µM) | 2.28 (≈ 6.24 µM) | 14.7 (≈ 40.1 µM) |  | 15.3 (≈ 41.9 µM) | 1.62 (≈ 4.43 µM) |  | 
Fc1ccc(Nc2c(-c3cnc4ccc(Br)cc4c3)nc3ccc(-c4nc5ccc(F)cc5[nH]4)cn23)cc1 | 1.22 (≈ 2.15 µM) | 1.46 (≈ 2.57 µM) | 1.55 (≈ 2.73 µM) | 2.53 (≈ 4.46 µM) | 1.35 (≈ 2.38 µM) | 1.21 (≈ 2.13 µM) | 1.34 (≈ 2.36 µM) | 1.47 (≈ 2.59 µM) | 1.36 (≈ 2.4 µM) | 1.11 (≈ 1.96 µM)
Fc1ccc(Nc2c(-c3cnc4ccc(F)cc4c3)nc3sc4cc(F)ccc4n23)cc1 | 1.14 (≈ 2.55 µM) | 0.26 (≈ 0.582 µM) | 0.34 (≈ 0.762 µM) | 0.83 (≈ 1.86 µM) | 0.15 (≈ 0.336 µM) | 1.2 (≈ 2.69 µM) | 0.23 (≈ 0.515 µM) | 0.21 (≈ 0.47 µM) | 1.23 (≈ 2.76 µM) | 1.12 (≈ 2.51 µM)
C=CC1=C(C(=O)O)N2C(=O)[C@@H](NC(=O)/C(=N\OCC(=O)O)c3csc(N)n3)[C@H]2SC1 [CEFIXIME] |  | 34.6 (≈ 76.4 µM) | 27.1 (≈ 59.8 µM) | 126 (≈ 279 µM) | 16.4 (≈ 36.2 µM) |  | 2.12 (≈ 4.68 µM) | 28.6 (≈ 63 µM) |  | 
Fc1ccc(Nc2c(-c3c[nH]c4ccc(Br)cc34)nc3ccc(-c4nnc(-c5ccc(F)cc5)o4)cn23)cc1 | 2.22 (≈ 3.81 µM) | 0.31 (≈ 0.531 µM) | 0.35 (≈ 0.6 µM) | 1.97 (≈ 3.38 µM) | 0.21 (≈ 0.36 µM) | 4.25 (≈ 7.28 µM) | 0.11 (≈ 0.189 µM) | 0.37 (≈ 0.634 µM) | 3.13 (≈ 5.37 µM) | 2.54 (≈ 4.35 µM)
Cc1ccc(-c2nnc(-c3ccc4nc(-c5cnc6ccc(Br)cc6c5)c(Nc5ccc(F)cc5)n4c3)o2)cc1 | 12.2 (≈ 20.7 µM) | 1.24 (≈ 2.1 µM) | 1.74 (≈ 2.94 µM) | 3.15 (≈ 5.33 µM) | 2.57 (≈ 4.35 µM) | 11.2 (≈ 18.9 µM) | 2.43 (≈ 4.11 µM) | 2.32 (≈ 3.92 µM) | 11.3 (≈ 19.1 µM) | 12.2 (≈ 20.7 µM)
Cc1ccc2nc(-c3ccc4nc(-c5cnc6ccc(Br)cc6c5)c(Nc5ccc(F)cc5)n4c3)[nH]c2c1 | 15.5 (≈ 27.6 µM) | 7.43 (≈ 13.2 µM) | 5.35 (≈ 9.5 µM) | 7.54 (≈ 13.4 µM) | 5.45 (≈ 9.67 µM) | 17.5 (≈ 31.1 µM) | 6.21 (≈ 11 µM) | 7.34 (≈ 13 µM) | 15.4 (≈ 27.4 µM) | 16.4 (≈ 29 µM)
